# Data published in ChEMBL document CHEMBL2093137, “WHO-TDR NTD Screening”.
# Tests used:
# [1] = WHO-TDR: Cytotoxicity; type: toxicity, cell-based; settings: human, MRC5 cells
# Plasmodium falciparum K1 = assay: WHO-TDR: Malaria; type: functional, organism-based, Homo sapiens; settings: Erythrocyte
# Procedure, shortened: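 Antiplasmodial potency, expressed as IC50, was measured in a whole-organism assay on intra-erythrocytic Plasmodium falciparum K1 in human red blood cells. The screened library held 10,000 diverse compounds from Life Chemicals.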
# Trypanosoma cruzi = assay: WHO-TDR: Chagas disease; type: functional, organism-based, Homo sapiens; settings: MRC5
# Procedure, shortened: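 Each IC50 reflects antiparasitic potency against intracellular amastigotes of Trypanosoma cruzi Tulahuen CL2 beta-galactosidase strain. These were cultured in MRC-5SV2 human lung fibroblasts and exposed to a 10,000-compound diverse Life Chemicals library screened according to published standard procedures with a reference drug as positive control.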
# [2] = system: Trypanosoma brucei brucei; assay: WHO-TDR: Human African Trypanosomiasis (HAT); type: functional, organism-based; settings: Squib-427
# Procedure, shortened: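 Antiparasitic potency is reported as IC50. The screen covered 10,000 compounds from a diverse Life Chemicals library, filtered for drug-likeness and reactive groups, tested on whole bloodstream-form Trypanosoma brucei of the Squib 427 strain.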
# Leishmania infantum = assay: WHO-TDR: Leishmaniasis; type: functional, organism-based, Mus musculus; settings: Macrophage
# Procedure, shortened: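 Antiparasitic potency, reported as IC50, was measured against intracellular Leishmania infantum amastigotes. The parasite strain was MHOM/MA(BE)/67, and murine peritoneal macrophages served as host cells for the screen of a 10,000-compound diverse library from Life Chemicals.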
# Onchocerca ochengi = assay: WHO-TDR: Onchocerciasis; type: functional; parameters: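 at 12.5 µM on microfilariae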
# Procedure, shortened: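 A diverse library of 10,000 compounds from Life Chemicals, filtered for drug-likeness and reactive groups, was screened against whole microfilariae of Onchocerca ochengi or Onchocerca lienalis. These animal pathogens served as stand-ins for the human parasite. Activity is given as percent inhibition and as IC50.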
# Brugia malayi = assay: WHO-TDR: Lymphatic Filariasis; type: functional; parameters: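 tested at 10 µM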
# Procedure, shortened: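 A diverse library of 10,000 compounds from Life Chemicals was screened against Brugia malayi microfilariae in a whole-organism assay. The library had been filtered for drug-likeness and reactive groups. Activity is given as percent inhibition and as IC50.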
# Schistosoma mansoni = assay: WHO-TDR: Schistosomiasis; type: functional; parameters: concentration or dose not given beside the values
# Procedure, shortened: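 A diverse library of 10,000 compounds from Life Chemicals, filtered for drug-likeness and reactive groups, was screened against whole larval and/or adult Schistosoma mansoni worms of the Puerto Rican strain. Previously published standard procedures were followed, with a reference drug as positive control. Activity is given as percent inhibition and as IC50.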
Compound,IC50 [1],IC50 (Plasmodium falciparum K1),IC50 (Trypanosoma cruzi),IC50 [2],IC50 (Leishmania infantum),% Inhibition (Onchocerca ochengi),% Inhibition (Brugia malayi),% Inhibition (Schistosoma mansoni)
O=C(Cc1csc(Nc2cccc(Cl)c2)n1)N1CCN(C(=O)c2ccco2)CC1,3.98 µg/mL,> 12.9 µg/mL,4.55 µg/mL,4.46 µg/mL,6.7 µg/mL,100%,20%,–
CC(=O)NCCNc1ccc(Nc2cc(C)ccn2)nn1,6.36 µg/mL,5.28 µg/mL,> 8.59 µg/mL,> 8.59 µg/mL,> 8.59 µg/mL,100%,0%,–
CC(C)(C)c1ccc(C(=O)N2CCN(c3ccc(Nc4ccncc4)nn3)CC2)cc1,3.49 µg/mL,3.68 µg/mL,4.1 µg/mL,4 µg/mL,4.04 µg/mL,100%,0%,–
CN(C)c1ccc(NC(=O)Cc2csc(SCc3ccncc3)n2)cc1,> 11.5 µg/mL,> 11.5 µg/mL,3.47 µg/mL,> 11.5 µg/mL,3.65 µg/mL,100%,0%,–
O=C(CCc1csc(NC(=O)c2ccco2)n1)NCc1c(F)cccc1F,> 11.7 µg/mL,> 11.7 µg/mL,> 11.7 µg/mL,> 11.7 µg/mL,> 11.7 µg/mL,100%,0%,–
O=C(Nc1nnc(-c2ccc3c(c2)OCCO3)o1)c1cc(-c2ccccc2)nc2ccccc12,4.33 µg/mL,> 13.5 µg/mL,0.434 µg/mL,4.27 µg/mL,4.37 µg/mL,–,70%,0%
CCCCOc1ccc(C(=O)N2CCN(c3cc(OC)nc(OC)n3)CC2)cc1,> 12 µg/mL,> 12 µg/mL,> 12 µg/mL,> 12 µg/mL,> 12 µg/mL,100%,0%,–
Cc1nc2c(ccc3nc(Nc4nc5ccc(C(C)C)cc5s4)sc32)s1,3.59 µg/mL,3.97 µg/mL,4.11 µg/mL,0.385 µg/mL,0.385 µg/mL,–,25%,0%
O=C(NCCNc1ccc(Nc2cccnc2)nn1)c1cccc(C(F)(F)F)c1,> 12.1 µg/mL,9.79 µg/mL,> 12.1 µg/mL,> 12.1 µg/mL,> 12.1 µg/mL,100%,0%,–
Cc1cc(=O)[nH]c(-n2nc(C)c(CCC(=O)Nc3ccc(F)c(C(F)(F)F)c3)c2C)n1,> 13.1 µg/mL,> 13.1 µg/mL,4.25 µg/mL,5 µg/mL,> 13.1 µg/mL,100%,20%,–
O=C(Nc1nnc(-c2cccnc2)o1)c1cccc(C(F)(F)F)c1,2.99 µg/mL,> 10 µg/mL,0.317 µg/mL,3.38 µg/mL,3.25 µg/mL,–,25%,0%
COc1cc(N2CCN(C(=O)Nc3cccc(Cl)c3)CC2)nc(OC)n1,> 11.3 µg/mL,> 11.3 µg/mL,> 11.3 µg/mL,> 11.3 µg/mL,> 11.3 µg/mL,100%,0%,–
Cc1cc2cc(CNC(=O)c3ccccc3F)ccc2n1C,> 8.89 µg/mL,> 8.89 µg/mL,0.181 µg/mL,> 8.89 µg/mL,> 8.89 µg/mL,–,0%,0%
Cc1cc2cc(CCNC(=O)C3c4ccccc4Oc4ccccc43)c(O)nc2cc1C,> 12.7 µg/mL,> 12.7 µg/mL,> 12.7 µg/mL,> 12.7 µg/mL,0.412 µg/mL,–,0%,0%
COc1cccc2sc(Nc3nc(-c4ccncc4)cs3)nc12,4.5 µg/mL,> 10.2 µg/mL,0.132 µg/mL,> 10.2 µg/mL,> 10.2 µg/mL,–,25%,0%
CCOC(=O)Cn1/c(=N/C(=O)CSC(C)=O)sc2ccccc21,> 10.6 µg/mL,> 10.6 µg/mL,> 10.6 µg/mL,0.342 µg/mL,> 10.6 µg/mL,–,0%,0%
O=C(Nc1nnc(-c2cccnc2)o1)c1cccc(Br)c1,8.09 µg/mL,> 10.4 µg/mL,0.705 µg/mL,> 11 µg/mL,3.35 µg/mL,–,25%,0%
O=C(Nc1nnc(-c2ccco2)o1)c1cc(-c2ccccc2)nc2ccccc12,2.04 µg/mL,9.02 µg/mL,0.305 µg/mL,3.23 µg/mL,3.71 µg/mL,–,0%,0%
O=C(Nc1nnc(C2COc3ccccc3O2)o1)c1ccc(F)cc1 (stereo not given),> 10.2 µg/mL,> 10.2 µg/mL,0.289 µg/mL,> 10.9 µg/mL,> 10.2 µg/mL,–,25%,0%
Cc1c(C(=O)N2CCC(C)CC2)sc2nc(-c3ccc(F)cc3)cn12,> 10.7 µg/mL,> 10.7 µg/mL,> 10.7 µg/mL,0.422 µg/mL,> 10.7 µg/mL,–,0%,0%
COc1cccc2sc(Nc3nc4ccc(NC(C)=O)cc4s3)nc12,> 11.1 µg/mL,> 11.1 µg/mL,0.388 µg/mL,2.97 µg/mL,> 11.1 µg/mL,–,90%,0%
CCOc1ccccc1C(=O)NCc1ccc2c(c1)cc(C)n2C,4.26 µg/mL,4.49 µg/mL,0.057 µg/mL,0.163 µg/mL,> 9.67 µg/mL,–,0%,0%
Cc1cc2cc(CNC(=O)CC(c3ccccc3)c3ccccc3)ccc2[nH]1,> 11.1 µg/mL,> 11.1 µg/mL,0.391 µg/mL,3.37 µg/mL,> 11.1 µg/mL,–,0%,0%
CCCCCOc1cccc(C(=O)Nc2nnc(-c3ccco3)o2)c1,5.71 µg/mL,> 10.2 µg/mL,0.368 µg/mL,3.29 µg/mL,3.28 µg/mL,–,25%,0%
Cc1cc2cc(CNC(=O)c3ccccc3Br)ccc2n1C,> 10.7 µg/mL,> 10.7 µg/mL,0.487 µg/mL,3.39 µg/mL,> 10.7 µg/mL,–,0%,0%
